Reference: ChEMBL document CHEMBL4004835, “Discovery of Novel Disruptor of Silencing Telomeric 1-Like (DOT1L) Inhibitors using a Target-Specific Scoring Function for the (S)-Adenosyl-l-methionine (SAM)-Dependent Methyltransferase Family” (J Med Chem, 2017)
The source made the active and inactive calls. No cut-off for these calls is given here.

Key:
[1] = molecular target: T1, Histone-lysine N-methyltransferase, H3 lysine-79 specific (Homo sapiens, UniProt Q8TEK3); assay: Inhibition of N-terminal 6His-tagged human DOT1L (1 to 416 residues) expressed in Escherichia coli BL21(DE3) at 50 uM preincubated for 15 mins followed by [3H]-SAM addition measured after 120 mins by radioactive methylation assay
In short: (§1)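 DOT1L and compound preincubated 15 min at room temperature; oligonucleosome and 3H-SAM added; reaction 120 min at room temperature, stopped with cold SAM; transferred to 0.5% PEI-pretreated filter plate, washed 3× with water, read by liquid scintillation counting.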
Target sequence in this assay (Q8TEK3 whole entry, looked up, the tested form may be a part): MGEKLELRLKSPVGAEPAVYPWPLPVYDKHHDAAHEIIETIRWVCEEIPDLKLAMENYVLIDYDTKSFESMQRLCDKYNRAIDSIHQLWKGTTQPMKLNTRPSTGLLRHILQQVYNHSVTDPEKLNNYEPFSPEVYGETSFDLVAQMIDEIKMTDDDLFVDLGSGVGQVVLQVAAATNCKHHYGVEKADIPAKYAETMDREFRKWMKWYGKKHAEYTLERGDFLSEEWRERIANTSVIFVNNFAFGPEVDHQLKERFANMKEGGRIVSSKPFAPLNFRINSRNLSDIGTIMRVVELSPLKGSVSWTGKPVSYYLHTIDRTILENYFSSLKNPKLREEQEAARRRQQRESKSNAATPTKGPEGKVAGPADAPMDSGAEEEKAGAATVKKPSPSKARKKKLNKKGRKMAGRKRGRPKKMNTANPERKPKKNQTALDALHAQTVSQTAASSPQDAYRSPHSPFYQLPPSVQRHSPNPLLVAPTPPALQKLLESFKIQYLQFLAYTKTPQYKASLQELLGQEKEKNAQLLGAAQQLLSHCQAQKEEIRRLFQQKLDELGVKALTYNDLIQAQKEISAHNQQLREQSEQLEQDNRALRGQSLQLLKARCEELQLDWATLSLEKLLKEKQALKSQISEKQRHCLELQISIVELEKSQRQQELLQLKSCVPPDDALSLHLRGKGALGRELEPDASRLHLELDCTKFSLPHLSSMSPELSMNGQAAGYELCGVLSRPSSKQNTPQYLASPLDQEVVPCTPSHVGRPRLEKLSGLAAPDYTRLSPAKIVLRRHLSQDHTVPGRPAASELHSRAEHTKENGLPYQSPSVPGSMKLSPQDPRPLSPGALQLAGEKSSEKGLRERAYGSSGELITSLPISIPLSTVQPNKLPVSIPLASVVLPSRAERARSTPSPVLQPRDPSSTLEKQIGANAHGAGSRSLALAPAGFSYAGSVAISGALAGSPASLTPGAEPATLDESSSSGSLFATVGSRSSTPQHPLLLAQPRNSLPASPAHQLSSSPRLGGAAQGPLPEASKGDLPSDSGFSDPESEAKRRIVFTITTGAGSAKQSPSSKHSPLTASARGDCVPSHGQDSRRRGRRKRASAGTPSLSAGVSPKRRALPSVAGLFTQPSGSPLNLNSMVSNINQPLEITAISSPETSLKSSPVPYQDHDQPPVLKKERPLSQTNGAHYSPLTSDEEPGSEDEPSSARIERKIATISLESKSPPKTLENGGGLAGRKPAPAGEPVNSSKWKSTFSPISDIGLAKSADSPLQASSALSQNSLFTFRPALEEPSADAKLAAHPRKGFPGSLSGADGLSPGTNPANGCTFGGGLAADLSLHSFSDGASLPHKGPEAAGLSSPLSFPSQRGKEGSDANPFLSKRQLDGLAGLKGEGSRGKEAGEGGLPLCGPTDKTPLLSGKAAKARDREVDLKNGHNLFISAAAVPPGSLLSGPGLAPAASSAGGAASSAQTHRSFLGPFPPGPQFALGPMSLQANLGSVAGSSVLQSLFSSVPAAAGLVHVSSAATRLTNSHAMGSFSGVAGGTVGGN

[2] = molecular target: T1, Histone-lysine N-methyltransferase, H3 lysine-79 specific; assay: Inhibition of N-terminal 6His-tagged human DOT1L (1 to 416 residues) expressed in Escherichia coli BL21(DE3) at preincubated for 15 mins followed by [3H]-SAM addition measured after 120 mins by radioactive methylation assay; in short: as §1
Target sequence in this assay (Q8TEK3 whole entry, the tested form may be a part): as the sequence (Q8TEK3 whole entry, looked up, the tested form may be a part) above

[3] = molecular target: T1, Histone-lysine N-methyltransferase, H3 lysine-79 specific; assay: Inhibition of N-terminal 6His-tagged human DOT1L (1 to 416 residues) expressed in Escherichia coli BL21(DE3) at 50 and 100 uM preincubated for 15 mins followed by [3H]-SAM addition measured after 120 mins by radioactive methylation assay; in short: as §1
Target sequence in this assay (Q8TEK3 whole entry, looked up, the tested form may be a part): as above

[4] = molecular target: T1, Histone-lysine N-methyltransferase, H3 lysine-79 specific; assay: Inhibition of N-terminal 6His-tagged human DOT1L (1 to 416 residues) expressed in Escherichia coli BL21(DE3) at 50 uM using histone H3 as substrate preincubated for 15 mins followed by SAM addition measured after 60 mins by AlphaLISA assay
In short: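 DOT1L (80 nM final) preincubated with compound 15 min at 25 °C; SAM 1 mM and oligonucleosomes 0.25 ng/μL added in 50 mM Tris-HCl pH 8.0, 150 mM NaCl, 3 mM MgCl2, 0.1% BSA, 60 min at 25 °C; stopped with high-salt buffer; H3K79me2 detected with anti-H3 acceptor beads, biotinylated antibody, then streptavidin donor beads.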
Target sequence in this assay (Q8TEK3 whole entry, looked up, the tested form may be a part): as above

Row | Compound | inhibition [1] | other results
1 | CCOc1ccc(-c2nn3c(Cn4nnc5ccccc54)nnc3s2)cc1 | 50% | 
2 | COc1ccc(-c2nn3c(Cn4nnc5ccccc54)nnc3s2)cc1 | 54% | 
3 | Cc1nc2ccccc2n1Cc1nnc2sc(-c3ccc(F)c(Br)c3)nn12 | 49% | 
4 | c1ccc2c(c1)nnn2Cc1nnc2sc(-c3ccc4c(c3)OCCO4)nn12 | 66% | IC50 [2]: 8.4 µM
5 | c1ccc(-c2nn3c(Cn4cnc5ccccc54)nnc3s2)cc1 | 55% | 
6 | COc1cccc(-c2nn3c(Cn4nnc5ccccc54)nnc3s2)c1 | 70% | IC50 [2]: 6.47 µM
7 | Fc1cccc(-c2nn3c(CSc4ccccc4)nnc3s2)c1 | 21% | 
8 | Fc1cccc(-c2nn3c(Cc4ccccc4)nnc3s2)c1 | 33% | 
9 | Brc1cccc(-c2nn3c(Cn4cnc5ccccc54)nnc3s2)c1 | 62% | IC50 [2]: 4.09 µM
10 | CCCc1nnc2sc(-c3cccc(F)c3)nn12 | 35% | 
11 | Brc1ccc(-c2nn3c(Cn4nnc5ccccc54)nnc3s2)cc1 | 50% | 
12 | CCOc1cc(CNCc2ccc(C(=O)O)cc2)ccc1OCc1cccs1 |  | inhibition [3]: Active; inhibition [4]: > 40%
13 | Cc1ccccc1-c1nn2c(Cn3nnc4ccccc43)nnc2s1 | 55% | 
14 | Fc1cccc(-c2nn3c(Cc4ccccc4F)nnc3s2)c1 | 25% | 
15 | Fc1cccc(-c2nn3c(-c4cccc(F)c4)nnc3s2)c1 | 11% | 
16 | c1ccc2c(c1)nnn2Cc1nnc2sc(-c3ccc4c(c3)OCO4)nn12 | 65% | IC50 [2]: 3.96 µM
17 | c1ccc(-c2nn3c(Cn4nnc5ccccc54)nnc3s2)nc1 | 53% | 
18 | Fc1cccc(-c2nn3c(Cn4cnc5ccccc54)nnc3s2)c1 | 57% | 
19 | Fc1cccc(-c2nn3c(CCc4ccccc4)nnc3s2)c1 | 18% | 

Row | Compound | inhibition [1] | other results
20 | c1ccc2c(c1)nnn2Cc1nnc2sc(C34CC5CC(CC(C5)C3)C4)nn12 | 38% | 
21 | Fc1cccc(-c2nn3c(-c4ccccc4)nnc3s2)c1 | 15% | 
22 | CC(C)(C)c1ccc(-c2nn3c(Cn4nnc5ccccc54)nnc3s2)cc1 | 67% | IC50 [2]: 4.48 µM
23 | CC(C)N(CCCNC(=O)Nc1ccc(C(C)(C)C)cc1)C[C@H]1O[C@@H](n2ccc3c(N)ncnc32)[C@H](O)[C@@H]1O |  | inhibition [4]: > 40%
24 | O=C1C/C(=N\Nc2nc(-c3cccc(O)c3)cs2)c2ccccc21 |  | inhibition [3]: Active; inhibition [4]: > 40%
25 | Cc1ccc(OCc2nn3c(Cn4nnc5ccccc54)nnc3s2)cc1 | 52% | 
26 | COc1ccc(-c2nn3c(Cn4nnc5ccccc54)nnc3s2)cc1OC | 56% | 
27 | COc1ccccc1-c1nn2c(Cn3nnc4ccccc43)nnc2s1 | 55% | 
28 | Fc1ccc(-c2nn3c(Cn4nnc5ccccc54)nnc3s2)cc1 | 69% | IC50 [2]: 4.64 µM
29 | Cc1ccccc1Cc1nnc2sc(-c3cccc(F)c3)nn12 | 27% | 
30 | Cc1ccc(-c2nn3c(Cn4cnc5ccccc54)nnc3s2)cc1C | 72% | IC50 [2]: 17.4 µM
31 | c1ccc(OCc2nn3c(Cn4nnc5ccccc54)nnc3s2)cc1 | 43% | 
32 | c1coc(-c2nn3c(Cn4nnc5ccccc54)nnc3s2)c1 | 48% | 
33 | Cc1cccc(OCc2nn3c(Cn4nnc5ccccc54)nnc3s2)c1 | 50% | 
34 | Cc1ccc(Cn2c(SCC(=O)N/N=C/c3ccc(O)cc3)nc3ccccc32)cc1 |  | inhibition [3]: Active; inhibition [4]: > 40%
35 | Fc1cccc(-c2nn3c(CN4CCCCC4)nnc3s2)c1 | 6% | 
36 | c1ccc(Cc2nn3c(Cn4nnc5ccccc54)nnc3s2)cc1 | 63% | IC50 [2]: 19.4 µM
37 | CCc1nnc2sc(-c3cccc(F)c3)nn12 | 13% | 
